Experimental findings from ChEMBL document CHEMBL2046403, “Biochemical and pharmacological evaluation of 4-hydroxychromen-2-ones bearing polar C-3 substituents as anticoagulants” (Eur J Med Chem, 2012) are described below.

Data set [1] concerns Rattus norvegicus. Put plainly: Hepatotoxicity in Wistar albino rat assessed as change in serum albumin level at 0.5 mg/kg/day, ip administered for 5 days. It is filed as toxicity, organism-based. Also noted: route intraperitoneal. The note with it: in vivo, 120 h.
The subject of data set [2] is Plasma. Put plainly: Anticoagulant activity in human plasma assessed as international normalized ratio at 1 mg/ml. The class given is functional. In outline:
(§1)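 Frozen human plasma (blood type A+) was used. Compounds were prepared at 1 mg/mL in a vehicle of 96% EtOH, 0.9% NaCl, 20% glycerol and phosphate buffer pH 7. Prothrombin time was measured by Quick method and reported in seconds and as INR, with SD from at least three measurements.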

In data set [3] the test system is Plasma. Put plainly: Anticoagulant activity in Wistar albino rat plasma assessed as fibrinogen level. It is filed as functional. The gist of the method: (§2)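 Adult albino Wistar rats (2.5 months old, 220–250 g), three per compound and control. […] Fibrin time and fibrinogen were determined on plasma. Fibrinogen was quantified by biuret method at 540 nm. At least three measurements, reported with standard deviation.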

The subject of data set [4] is Rattus norvegicus. Put plainly: Anticoagulant activity in Wistar rats in vivo assessed as prothrombin time.
Data set [5] relates to Plasma. Description: Anticoagulant activity in human plasma assessed as prothrombin time at 1 mg/ml. The class given is functional. The gist of the method: as §1
Data set [6] concerns Rattus norvegicus. Put plainly: Hepatotoxicity in Wistar albino rat assessed as change in serum protein level at 0.5 mg/kg/day, ip administered for 5 days. The class given is toxicity, organism-based. More on the design: route intraperitoneal. The following applies: in vivo, 120 h.
The subject of data set [7] is Rattus norvegicus. Put plainly: Hepatotoxicity in Wistar albino rat assessed as change in serum albumin level at 0.5 mg/kg, ip measured after 24 hrs. More on the design: dose 0.5 mg/kg, route intraperitoneal. The note with it: in vivo. The class given is toxicity, organism-based.
For data set [8], the system named is Plasma. Description: Anticoagulant activity in Wistar albino rat plasma assessed as international normalized ratio at 0.5 mg/kg, ip. The class given is functional. The following applies: route intraperitoneal. The gist of the method:
(§3)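 Adult Wistar rats (2.5 months, 220–250 g), three per compound and control, were given a single i.p. dose of 0.1 or 0.5 mg/kg in ethanol solution and sacrificed 24 h later. […] Plasma prothrombin time was measured by Quick method and reported in seconds and as INR, from at least three measurements.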

The test system of data set [9] is Rattus norvegicus. Description: Hepatotoxicity in Wistar albino rat assessed as change in serum protein level at 0.5 mg/kg, ip measured after 24 hrs. The class given is toxicity, organism-based. More on the design: dose 0.5 mg/kg, route intraperitoneal. The note with it: in vivo.
In data set [10] the test system is Plasma. Description: Anticoagulant activity in Wistar albino rat plasma assessed as fibrin time. It is filed as functional. The gist of the method: as §2
Data set [11] has as its system Plasma. Description: Anticoagulant activity in Wistar albino rat plasma assessed as international normalized ratio at 0.1 mg/kg, ip. The class given is functional. The note with it: route intraperitoneal. In outline: as §3
Data set [12] has as its system Plasma. Put plainly: Anticoagulant activity in Wistar albino rat plasma assessed as prothrombin time at 0.5 mg/kg, ip. The note with it: route intraperitoneal. It is filed as functional. The gist of the method: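 Adult Wistar rats (2.5 months, 220–250 g), three per compound and control, were given a single i.p. dose of 0.1 or 0.5 mg/kg in ethanol solution and sacrificed 24 h later. Plasma prothrombin time was measured by Quick method and reported in seconds and as INR, from at least three measurements.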

Data set [13] has as its system Plasma. Put plainly: Anticoagulant activity in Wistar albino rat plasma assessed as prothrombin time at 0.1 mg/kg, ip. The note with it: route intraperitoneal. It is filed as functional. In outline: as §3

The structures appear in SMILES notation.

Regarding `C/C(=C(\C#N)C(=O)O)c1c(O)c2ccccc2oc1=O`, the Activity was 38.6 g/L in the data set with Rattus norvegicus [1]; 0.5 g/L in the data set on Plasma [3]; 68.9 g/L in the data set on Rattus norvegicus [6]; 38.6 g/L in the data set with Rattus norvegicus [7]; 68.9 g/L in the data set on Rattus norvegicus [9]. For the same compound, the Ratio in the data set on Plasma [2] came to 2.25; in the data set with Plasma [8], 0.69; in the data set on Plasma [11] it was 0.66. Moreover, the IC50 – broadly, the concentration that gives 50% inhibition – in the data set on Rattus norvegicus [4] is 2.34 mM. Besides, the PT in the data set on Plasma [5] is given as 21 s; with Plasma [12], 9.2 s; in the data set on Plasma [13], 8.2 s. Moreover, the Time in the data set on Plasma [10] is reported as 196.8 s.
